Experimental findings from PubChem BioAssay AID602194 (The Scripps Research Institute Molecular Screening Center, 2012) are described below.

In all, about 2,400 compounds went through this assay and about 140 (5.8%) were called active.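 The calls were made as follows: active = mean activation across replicates exceeds the hit threshold derived in the earlier primary screen (cut at about 18% in these data); inactive = the rest.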 These entries were drawn from the full list.

In this assay the target is Mu-type opioid receptor (Homo sapiens) + Delta-type opioid receptor (Homo sapiens) (UniProt P35372+P41143). The assay is described as follows: OPRM1-OPRD1 heterodimer beta-arrestin recruitment activators – cell-based, luminescence, counter-screen for MC4R biased agonist project (AID 602194).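 Also: 100% = deltorphin B at 0.9 µM final and 0% = DMSO alone.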 As to conditions: U2OS PathHunter beta-arrestin, beta-gal luminescence; at 9.2 µM; active compounds read high; percent of deltorphin B response, DMSO zero. In short, it runs like this: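 assay system = U2OS Mu-Delta cell line | schedule = 3 h compound exposure at 37 °C, 1 h room-temperature readout | measured by = luminescence from beta-gal fragment complementation upon beta-arrestin recruitment | benchmarks = high Deltorphin B 0.9 µM, low DMSO alone | replication = triplicate wells per compound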
Mu-type opioid receptor (Homo sapiens) + Delta-type opioid receptor (Homo sapiens), sequence (P35372 whole entry, looked up, the tested form may be a part): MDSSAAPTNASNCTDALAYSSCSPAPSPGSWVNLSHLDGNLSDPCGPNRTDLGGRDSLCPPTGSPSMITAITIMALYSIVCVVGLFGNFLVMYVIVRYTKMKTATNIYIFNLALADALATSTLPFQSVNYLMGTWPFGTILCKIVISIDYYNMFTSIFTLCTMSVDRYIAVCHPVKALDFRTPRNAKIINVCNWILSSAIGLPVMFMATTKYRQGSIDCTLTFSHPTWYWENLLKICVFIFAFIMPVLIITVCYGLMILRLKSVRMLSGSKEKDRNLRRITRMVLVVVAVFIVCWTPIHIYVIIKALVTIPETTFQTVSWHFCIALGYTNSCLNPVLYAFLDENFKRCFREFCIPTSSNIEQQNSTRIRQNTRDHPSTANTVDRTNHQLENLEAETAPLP
Mu-type opioid receptor (Homo sapiens) + Delta-type opioid receptor (Homo sapiens), sequence (P41143 whole entry, looked up, the tested form may be a part): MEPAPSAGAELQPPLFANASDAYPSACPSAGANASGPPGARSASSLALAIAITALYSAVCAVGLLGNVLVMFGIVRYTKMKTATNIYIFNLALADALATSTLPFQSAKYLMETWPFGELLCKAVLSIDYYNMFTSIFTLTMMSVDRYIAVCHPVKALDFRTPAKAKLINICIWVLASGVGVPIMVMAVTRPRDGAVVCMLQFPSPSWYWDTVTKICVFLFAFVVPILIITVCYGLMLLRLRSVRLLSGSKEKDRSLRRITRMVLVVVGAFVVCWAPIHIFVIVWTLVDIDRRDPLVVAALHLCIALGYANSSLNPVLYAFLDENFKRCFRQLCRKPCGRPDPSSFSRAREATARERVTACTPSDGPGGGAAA
A general note: Activated receptors often draw arrestin, which recruitment assays turn into a signal.
With `CC(C)c1ccc2c(c1)c(SC(C)(C)C)c(CC(C)(C)C(=O)O)n2Cc1ccc(Cl)cc1`, the activation was 4.65% (inactive).

Turning to `CCN(CC)C(=O)Oc1ccc(Br)cc1C(=O)Nc1ccc(F)c(Cl)c1`, the activation was 3.45% (inactive).

Consider `NC(N)=Nc1nc(-c2ccccc2)c2cc(Cl)ccc2n1`, for which the activation is 5.11% (inactive).

In the case of `O=C(COC(=O)c1cccc(Br)c1)Nc1cccc2c1C(=O)c1ccccc1C2=O`, the activation is 6.2% (inactive).

For the compound `CC(=O)Nc1cc(-c2ccccc2F)cn2c(-c3cccc(C(F)(F)F)c3)cnc12`, the activation is 2.54% (inactive).

With `O=C(CSc1ccccc1)Nc1nnc(/C=C/c2ccccc2)s1`, the activation is 6.5% (inactive).

For `COc1ccc(S(=O)(=O)N/N=C\c2ccc(OC)c(COc3ccc(C)cc3[N+](=O)[O-])c2)cc1`, the activation is 3.27% (inactive).

For `CC(=O)Nc1ccc(NC(=O)c2sc3nc4c(c(-c5ccc(C)cc5)c3c2N)CCC4)cc1`, the activation was 14.3% (inactive).

For the compound `Cn1c(=S)sc2ccc3ccccc3c21`, the activation is 6.66% (inactive).

Regarding `Cc1c(-c2ccccc2)n[nH]c1C(=O)N=Nc1c(O)[nH]c2ccccc12`, the activation is 8.27% (inactive).

Take `Cc1ccc(-n2nc(C)c(/C=N/NC(=O)c3cccs3)c2Cl)cc1`: the activation is 7.37% (inactive).

Regarding `C=CCn1c(SCC(=O)c2ccc(Br)cc2)nnc1C(C)NC(=O)Cc1ccc(OC)cc1` (stereo unspecified), the activation was 7.14% (inactive).

As for `Cc1ccc(-c2csc(SCC(=O)Nc3cc(C)on3)n2)cc1`, the activation is 7.19% (inactive).

Consider `O=C(NC1CCCCCC1)c1cccnc1Sc1ccc(Cl)cc1`, for which the activation is 3.4% (inactive).

In the case of `Fc1ccccc1/C=N/Nc1cc(N2CCCCC2)ncn1`, the activation is 7.52% (inactive).

Turning to `Cc1cc(OCc2cc(C(=O)NCc3cc(C(C)C)no3)no2)cc(C)c1Cl`, the activation was 3.52% (inactive).

Consider `COc1ccc(-c2cc(NC=O)c3ncc(-c4ccccc4)n3c2)cc1OC`, for which the activation is 3.12% (inactive).

Turning to `COc1ccc(/C=N/NC(=O)Nc2ccc3nsnc3c2)c(OC)c1`, the activation was 3.63% (inactive).

As to `CSc1ccc(S(=O)(=O)NCc2ccc(Cl)cc2)cc1`, the activation was 8.41% (inactive).

For `COc1ccc2sc(-c3ccc(S(C)(=O)=O)cc3)c(C#Cc3cncn3C)c2c1`, the activation was 9.34% (inactive).

Regarding `COc1ccc(CC(N)c2csc(NC(=O)NC(c3ccccc3)c3ccccc3)n2)cc1` (stereo unspecified), the activation is 27.4% (active).

For `COc1cccc(-c2cnc3c(NC(C)=O)cc(-c4cc(F)ccc4OC)cn23)c1`, the activation was 3.13% (inactive).

For `O=C(Nc1sc2c(c1-c1nc3ccccc3[nH]1)CCCC2)C1CC1`, the activation was 4.53% (inactive).

As for `COc1c(Cl)cc(C(=O)Nc2ccc(Cl)cn2)cc1Cl`, the activation is 7.15% (inactive).

In the case of `COC(=O)c1nc2n(n1)C(c1ccc([N+](=O)[O-])cc1)C(C(=O)Nc1ccc(Cl)cc1)=C(C)N2` (stereo unspecified), the activation was 3.4% (inactive).

For the compound `CCN1C[C@@H]2[C@@H]3C(=O)N(Cc4ccccc4)C(=O)[C@@H]3[C@](Cc3ccccc3)(C(=O)OC)N2C1=NC1CCCCC1`, the activation is 5.52% (inactive).

As for `COc1ccc(S(=O)(=O)N2CCC(C(=O)OCC(=O)c3ccccc3)CC2)cc1[N+](=O)[O-]`, the activation is 4.26% (inactive).

For the compound `Cc1ccsc1/C=N/Nc1ccc(Cl)nn1`, the activation was 5.93% (inactive).

As for `CCc1ccc(Nc2ncc3c(n2)CC(c2ccco2)CC3=O)cc1` (stereo unspecified), the activation is 13.5% (inactive).

As for `COC(=O)c1sccc1NC(=O)c1cc(OC)c(OC)c(OC)c1`, the activation is 2.04% (inactive).

Regarding `Cc1nn2cc(-c3ccc(Cl)cc3)cnc2c1Br`, the activation was 2.93% (inactive).

In the case of `Cc1ccc(NC(=O)Nc2ccccc2)c(Br)c1`, the activation was 7.33% (inactive).

For the compound `O=C1N/C(=C/c2cccn2-c2ccccc2)C(=O)N1c1cccc(Cl)c1`, the activation was 6.05% (inactive).

Turning to `O=C(NC(=S)Nc1cccc2c(O)cccc12)c1cccc(Br)c1`, the activation was 8.2% (inactive).

As to `Cc1ccc(S(=O)(=O)NCCC(=O)Nc2ccc(C)c(Cl)c2)cc1C`, the activation is 10.4% (inactive).

On to `O=C(Cn1cnc2c(nnn2-c2ccccc2)c1=O)N1CCC(Cc2ccccc2)CC1`, for which the activation is 3.51% (inactive).

Regarding `O=C(Nc1ccc2oc(-c3ccc4ccccc4c3)nc2c1)c1cccs1`, the activation is 5.63% (inactive).

In the case of `O=C(NC(c1ccc(-c2ccccc2)cc1)c1cnccn1)C1CCN(CCOc2ccc(Cl)cc2Cl)CC1` (stereo unspecified), the activation was 9.53% (inactive).

As to `CC(=O)c1cccc(-c2cnc3c(NC=O)cc(-c4ccc(N(C)C)cc4)cn23)c1`, the activation was 2.52% (inactive).

Turning to `CCN1CCN(CCNC(=O)c2ccc(/C=C3/Sc4ccccc4N(Cc4cccc(C)c4)C3=O)cc2)CC1`, the activation is 4.15% (inactive).

Consider `CCCCN1CC(C)(C)[C@H](CC(=O)Nc2ccc(Br)cc2)C1=O`, for which the activation is 4.9% (inactive).

Regarding `COCCN(CCOC)S(=O)(=O)c1ccc(C(=O)Nc2nc3c(s2)CCc2ccccc2-3)cc1`, the activation is 6.22% (inactive).

`CCCCCCCCCCOC(=O)Cn1c(COc2cccc(OC)c2)[n+](C)c2ccccc21`: the activation is 19.9% (active).

Consider `O=C(CCCn1c(SCC(=O)c2ccc(F)cc2)nc2ccccc2c1=O)NCc1ccco1`, for which the activation was 33.1% (active).

For the compound `O=C(Nc1nc(-c2ccc(-c3ccccc3)cc2)cs1)c1cnccn1`, the activation was 2.08% (inactive).

Regarding `CSc1nc2sc3c(c2c(=O)[nH]1)CCc1ccccc1-3`, the activation was 7.74% (inactive).

Turning to `Cc1ccc(-c2csc(NC(=O)Cn3[nH]c(=O)c4ccccc4c3=O)n2)cc1`, the activation was 6.76% (inactive).

On to `COc1ccccc1NC(=O)Nc1nnc(Cc2ccc(F)cc2)s1`, for which the activation was 10.7% (inactive).

Consider `Oc1ccccc1N1CCN(c2ncnc3sc(-c4ccccc4)cc23)CC1`, for which the activation is 3.28% (inactive).

Consider `Cc1cc(/C=C(/C#N)C(=O)Nc2ccc(Cl)cc2)c(C)n1-c1cccnc1`, for which the activation was 4.36% (inactive).

On to `CCC(=O)c1cc2c(cc1NC(=O)c1cccs1)OCCO2`, for which the activation is 3.16% (inactive).

On to `COc1ccc(Nc2oc(-c3ccccc3Cl)nc2C#N)cc1`, for which the activation was 6.69% (inactive).

In the case of `COC(=O)c1c(C)[nH]c(C(=O)/C=C/c2ccc(Cl)cc2)c1C`, the activation is 4.27% (inactive).

In the case of `CCOC(=O)c1nn(-c2ccccc2F)c2nc(Nc3ccccc3)cc(=O)n12`, the activation was 17.8% (inactive).

`CCOc1ccc(/C=C/C(=O)OCC(=O)c2ccccc2OC)cc1OC`: the activation was 3.55% (inactive).

In the case of `COCCNc1nc(Nc2ccccc2Cl)c2sc(-c3ccccc3)cc2n1`, the activation is 5.13% (inactive).

Regarding `CCN1CCC2(CC1)N=C(c1ccc(F)cc1)C(=S)N2C(=O)c1ccc(C)cc1`, the activation is 52% (active).

As to `COc1ccc(Cl)cc1-n1c(C)cc(C(=O)OCC(=O)N2CC(=O)Nc3ccccc32)c1C`, the activation was 3.77% (inactive).

`COc1cc(/C=C(\C#N)C(=O)Nc2ccc3ccccc3c2)c([N+](=O)[O-])cc1OC`: the activation is 10.3% (inactive).

As to `N#CCC(=O)N/N=C/c1cn(Cc2ccc3ccccc3c2)c2ccccc12`, the activation was 25.5% (active).

For `Cc1csc(NC(=O)c2ccc(-c3ccc(Cl)cc3Cl)o2)n1`, the activation is 5.41% (inactive).

As to `CCCCNc1c(-c2cccc(Sc3ccc(OC)cc3)c2)nc2ccccn12`, the activation is 6.07% (inactive).

Regarding `Brc1ccc(-c2csc(N/N=C/c3cccnc3)n2)cc1`, the activation was 5.84% (inactive).

Regarding `COc1ccc(C(=O)n2nc(-c3ccc(C)cc3)nc2N)cc1OC`, the activation is 4.64% (inactive).

Regarding `COc1cc(NC(=O)c2cncc(-c3ccc(C#N)cc3)c2)cc(C(=O)Nc2cccc(C(F)(F)F)c2)c1`, the activation was 5.39% (inactive).

As to `COc1ccc(Cc2nnc(NC(=O)c3ccc(OC)cc3OC)s2)cc1`, the activation was 4.47% (inactive).
